PLK1 kinase inh: PLK1 (human) kinase inhibition | recombinant PLK1 kinase, TR-FRET peptide phosphorylation | actives 0.53% (n = 97,000) | AID 619 | P53350 | inhibition, % at 10 µM;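 active means inhibition of 50% or more in the single-concentration screen; inactive means inhibition below 50%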
DAT uptake mod: human DAT dopamine uptake with cocaine, either direction. AID 449768. Q01959. actives 1.3% (n = 110,000). B-score at 10 µM. LLC-PK1 hDAT cells, [14C]-dopamine uptake with cocaine IC80; actives deviate in either direction;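 active means Z score or B-score, a plate-position-corrected score, falls beyond the plate's 99.7% confidence bounds, in either direction; inactive means both scores lie inside the 99.7% bounds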
Plk1 PBD FP: blocks phosphopeptide binding to human Plk1 polo box domain. P53350. Plk1 PBD phosphopeptide binding, fluorescence polarization. inhibition, %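 (tested at about 20 µM)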. actives 0.13% (n = 97,000); in the data active means inhibition above about 34%, passing the limit was not always enough
EphB4 ephrin blk: antagonists of human EphB4-ephrin-B2 interaction; P54760; EphB4 LBD / TNYL-RAW-Alexa532 peptide, fluorescence polarization; inhibition, % at 7 µM; actives 0.15% (n = 97,000); AID 720;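 active means inhibition above the screen-wide mean inhibition plus 3 SD, cut at about 15% in these data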
HIV Rev-RRE inh: HIV Rev-RRE protein-RNA interaction inhibition | AID 704 | P05866 | actives 0.79% (n = 97,000) | Rev peptide-RRE RNA binding, FRET | inhibition, % at 8 µM;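 active means inhibition above the screen-wide mean plus 3 SD, cut at about 35% in these data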
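Assay system: labelled RRE RNA duplex and labelled Rev peptide / Medium: HEPES pH 7.5 salt buffer with EDTA / Reagent: labelled Rev peptide / Schedule: 5 + 15 min at 25 °C / Signal: FRET, excitation 480 nm, emission 540 nm donor and 671 nm acceptor / Benchmarks: DMSO and neomycin B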
FAK inh: blocks human focal adhesion kinase activity. actives 0.84% (n = 97,000). Q05397. inhibition, %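 (tested at 7 µM)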. biochemical FAK kinase activity assay; in the data active means inhibition above about 19%
Numbers stand for hits; – = inactive; · = not tested or not shown; [ ] = dose if it differs, or a comment. A selection: hits, their analogues and other compounds. The true share with any hit is near 3.2%.

SMILES	PLK1 kinase inh	DAT uptake mod	Plk1 PBD FP	EphB4 ephrin blk	HIV Rev-RRE inh	FAK inh
CCOc1ccccc1-n1c(O)c(C=Nc2ccc(N(CC)CC)cc2)c(=O)[nH]c1=O	·	–	·	·	·	·
Oc1ccc(C2=CCNCC2)cc1O	·	–	·	·	·	·
O=P(N[C@@H](c1ccccc1)[C@@H]1C[C@H]1CO)(c1ccccc1)c1ccccc1	·	–	·	·	·	·
CCOC(=O)c1c(-n2c(C)cc(/C=C3/C(=O)NC(=O)N(CC)C3=O)c2C)sc2c1CCCC2	–	–	–	–	–	–
O=C1NC(=O)C2(Cc3ccccc3N3CCCC32)C(=O)N1Cc1ccccc1 (configuration not stated)	·	–	·	·	·	·
CC(=NCc1cccnc1)c1c(O)n(-c2ccccc2)c(=O)[nH]c1=O	–	–	–	–	–	–
O=C(c1ccccc1F)c1cn(CC(=O)N2CCCCC2)c2ccccc12	–	–	–	–	–	–
CCOc1ccc(N=Cc2c(O)n(C(C)(C)C)c(=O)[nH]c2=O)cc1	–	–	–	–	–	–
O=C(Cn1ncc2c3ccccc3n(Cc3cccc(Cl)c3)c2c1=O)N1CCC2(CC1)OCCO2	·	6	·	·	·	·
N[C@@H](Cc1c[nH]c2ccccc12)c1nnc(SCc2ccc(Cl)cc2)o1	–	-8.5	–	–	–	–
CCN(CC)CC(=O)Nc1ccc(Cl)cc1C(=O)c1ccccc1	–	–	–	–	–	–
CCOC(=O)c1c(-n2c(C)cc(C=C3C(=O)NC(=S)NC3=O)c2C)sc2c1CCCC2	–	–	–	–	41	–
CCCCCCn1c(O)c(C=Nc2c(C)n(C)n(-c3ccccc3)c2=O)c(=O)[nH]c1=O	–	–	–	–	–	–
COC1CC(OC2CCC3(C)C(CCC4C3CCC3(C)C(C5=CC(=O)OC5)C(OC(C)=O)CC43O)C2)OC(C)C1OC1OC(COC2OC(CO)C(O)C(O)C2O)C(O)C(O)C1O (configuration not stated)	·	-8.9	·	·	·	·
CCN(CC)c1ccc(N=Cc2c(O)n(-c3ccccc3C)c(=O)[nH]c2=O)cc1	–	–	–	–	66	–
COC(=O)C1=C(c2ccc(S(C)(=O)=O)cc2)C[C@@H]2CC[C@H]1N2C(=O)N1CCC(O)CC1	·	–	·	·	·	·
COc1ccc(-c2cc(=O)c3c(OC)c(OC)c(OC)cc3o2)cc1	·	4.7	·	·	·	·
Cc1ccc2c(c1)C1CN(C)CCC1N2C(=O)Nc1cccc(Cl)c1 (configuration not stated)	–	3.4	–	–	–	–
COc1ccc(N=C2SCCCN2C)cc1	–	–	–	–	–	–
CCOc1ccc(-n2c(O)c(C=Nc3ccc(N(CC)CC)cc3)c(=O)[nH]c2=O)cc1	–	–	–	–	71	–
CC(C)[C@@]1(NC(=O)[C@@H]2C[C@@H]3c4cccc5[nH]cc(c45)C[C@H]3N(C)C2)O[C@@]2(O)[C@@H]3CCCN3C(=O)[C@H](Cc3ccccc3)N2C1=O	·	3.6	·	·	·	·
NC(=O)c1cc(N2CC2)c([N+](=O)[O-])cc1[N+](=O)[O-]	·	–	·	·	·	·
CCN1/C(=C\C=C\C2=[N+](CC)c3ccccc3C2(C)C)C(C)(C)c2ccccc21	53	·	–	–	57[fluorescence artefact?]	–
COc1cccc(CN2CCN(C(=O)COc3ccc4ccccc4c3)CC2)c1	–	2.4	–	–	–	–
C=CCn1c(=O)c(C=Nc2cccc([N+](=O)[O-])c2)c(O)n(CCCC)c1=O	–	–	–	–	45	–
SMILES	PLK1 kinase inh	DAT uptake mod	Plk1 PBD FP	EphB4 ephrin blk	HIV Rev-RRE inh	FAK inh
CCOc1ccc(-n2c(O)c(C=NCCCn3ccnc3)c(=O)[nH]c2=O)cc1	–	–	–	–	–	–
O=C1NC(=O)C2(Cc3c(nc4ccccn4c3=O)N3CCCCCC32)C(=O)N1Cc1ccccc1 (configuration not stated)	–	2.5	–	–	–	–
N[C@@H](Cc1c[nH]c2ccccc12)c1nnc(SCc2ccccc2)o1	–	–	–	–	–	–
CN1CC2=CC(O)CC3Oc4c(O)ccc(c4[C@]23C)C1 (some centres not stated)	·	–	·	·	·	·
CC1=C(C(=O)N2CCC3(CC2)OCCO3)C2(CCC(C)CC2)OC1=O (configuration not stated)	–	–	–	20	–	–
O=C(COc1ccc(Cl)cc1)N1CCN(Cc2ccccc2)CC1	–	–	–	–	–	–
